Laboratory results reported in ChEMBL document CHEMBL3994579, “Synthesis and antibacterial activity of novel 3-O-descladinosylazithromycin derivatives” (2017).
≈ marks a conversion by molar mass, not a printed value.

What was measured:
Format in all cases: functional
Streptococcus pyogenes [1] = experiment: Antibacterial activity against erythromycin-susceptible Streptococcus pyogenes clinical isolate by broth microdilution method
Summary of the method: (§1)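 MICs were determined in vitro by broth microdilution following the NCCL-recommended method. Azithromycin and clarithromycin were run alongside as reference antibiotics on the same strain panel.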

Staphylococcus aureus [2] = experiment: Antibacterial activity against […] Staphylococcus aureus ATCC 29213 by broth microdilution method
Summary of the method: (§2)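 Broth microdilution per NCCL recommendation, read as minimal inhibitory concentration, run alongside azithromycin and clarithromycin references. Strains: S. pneumoniae B1 (erythromycin-resistant, ermB), A22072 (erythromycin-resistant, mefA), AB11 (erythromycin-resistant, erm and mef); S. aureus ATCC29213 ([…]); S. epidermidis clinical isolate (penicillin-resistant, not characterized).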

Streptococcus pneumoniae [3] = experiment: Antibacterial activity against erythromycin-resistant Streptococcus pneumoniae AB11 expressing ermB/mefA genes by broth microdilution method; summary of the method: as §2
Staphylococcus aureus [4] = experiment: Antibacterial activity against erythromycin-susceptible Staphylococcus aureus ATCC 25923 by broth microdilution method; summary of the method: as §1
Escherichia coli = experiment: Antibacterial activity against penicillin-susceptible Escherichia coli ATCC 25922 by broth microdilution method; summary of the method: as §1
Streptococcus pyogenes [5] = experiment: Antibacterial activity against erythromycin-resistant Streptococcus pyogenes R1 clinical isolate by broth microdilution method
Streptococcus pneumoniae [6] = experiment: Antibacterial activity against erythromycin-resistant Streptococcus pneumoniae A22072 expressing mefA gene by broth microdilution method; summary of the method: as §2
Pseudomonas aeruginosa = experiment: Antibacterial activity against penicillin-susceptible Pseudomonas aeruginosa ATCC 27853 by broth microdilution method; summary of the method: as §1
Bacillus subtilis = experiment: Antibacterial activity against erythromycin/penicillin-susceptible Bacillus subtilis ATCC 9372 by broth microdilution method; summary of the method: as §1
[7] = tested on: Staphylococcus epidermidis; experiment: Antibacterial activity against penicillin-resistant Staphylococcus epidermidis clinical isolate by broth microdilution method; summary of the method: as §2
Streptococcus pneumoniae [8] = experiment: Antibacterial activity against erythromycin-resistant Streptococcus pneumoniae B1 expressing ermB gene by broth microdilution method; summary of the method: as §2

| SMILES | MIC (Streptococcus pyogenes [1]) | MIC (Staphylococcus aureus [2]) | MIC (Streptococcus pneumoniae [3]) | MIC (Staphylococcus aureus [4]) | MIC (Escherichia coli) | MIC (Streptococcus pyogenes [5]) | MIC (Streptococcus pneumoniae [6]) | MIC (Pseudomonas aeruginosa) | MIC (Bacillus subtilis) | MIC [7] | MIC (Streptococcus pneumoniae [8]) |
| --- | --- | --- | --- | --- | --- | --- | --- | --- | --- | --- | --- |
| CC[C@H]1OC(=O)[C@H](C)[C@@H](OC(=O)Nc2ccc(F)cc2)[C@H](C)[C@@H](O[C@@H]2O[C@H](C)C[C@H](N(C)C)[C@H]2O)[C@](C)(O)C[C@@H](C)CN(C)[C@H](C)[C@H]2OC(=O)O[C@@]21C | 0.25 µg/mL (≈ 0.332 µM) | 64 µg/mL (≈ 84.9 µM) | 8 µg/mL (≈ 10.6 µM) | 32 µg/mL (≈ 42.4 µM) | 128 µg/mL (≈ 170 µM) | 64 µg/mL (≈ 84.9 µM) | 2 µg/mL (≈ 2.65 µM) | 128 µg/mL (≈ 170 µM) | 16 µg/mL (≈ 21.2 µM) | 64 µg/mL (≈ 84.9 µM) | 32 µg/mL (≈ 42.4 µM) |
| CC[C@H]1OC(=O)[C@H](C)[C@@H](OC(=O)Nc2ccccc2)[C@H](C)[C@@H](O[C@@H]2O[C@H](C)C[C@H](N(C)C)[C@H]2O)[C@](C)(O)C[C@@H](C)CN(C)[C@H](C)[C@@H](OC(=O)NCc2ccc(C)cc2)[C@]1(C)O | 4 µg/mL (≈ 4.67 µM) | 128 µg/mL (≈ 149 µM) | 64 µg/mL (≈ 74.7 µM) | 32 µg/mL (≈ 37.3 µM) | 128 µg/mL (≈ 149 µM) | 64 µg/mL (≈ 74.7 µM) | 16 µg/mL (≈ 18.7 µM) | 128 µg/mL (≈ 149 µM) | 32 µg/mL (≈ 37.3 µM) | 16 µg/mL (≈ 18.7 µM) | 64 µg/mL (≈ 74.7 µM) |
| CC[C@H]1OC(=O)[C@H](C)[C@@H](OC(=O)Nc2cccc(C(F)(F)F)c2)[C@H](C)[C@@H](O[C@@H]2O[C@H](C)C[C@H](N(C)C)[C@H]2O)[C@](C)(O)C[C@@H](C)CN(C)[C@H](C)[C@H]2OC(=O)O[C@@]21C | 1 µg/mL (≈ 1.24 µM) | 128 µg/mL (≈ 159 µM) | 8 µg/mL (≈ 9.95 µM) | 16 µg/mL (≈ 19.9 µM) | 128 µg/mL (≈ 159 µM) | 64 µg/mL (≈ 79.6 µM) | 8 µg/mL (≈ 9.95 µM) | 128 µg/mL (≈ 159 µM) | 64 µg/mL (≈ 79.6 µM) | 0.5 µg/mL (≈ 0.622 µM) | 32 µg/mL (≈ 39.8 µM) |
| CC[C@H]1OC(=O)[C@H](C)[C@@H](OC(=O)Nc2cccc(C)c2)[C@H](C)[C@@H](O[C@@H]2O[C@H](C)C[C@H](N(C)C)[C@H]2O)[C@](C)(O)C[C@@H](C)CN(C)[C@H](C)[C@H]2OC(=O)O[C@@]21C | 1 µg/mL (≈ 1.33 µM) | 64 µg/mL (≈ 85.3 µM) | 16 µg/mL (≈ 21.3 µM) | 2 µg/mL (≈ 2.67 µM) | 64 µg/mL (≈ 85.3 µM) | 32 µg/mL (≈ 42.7 µM) | 8 µg/mL (≈ 10.7 µM) | 64 µg/mL (≈ 85.3 µM) | 8 µg/mL (≈ 10.7 µM) | 4 µg/mL (≈ 5.33 µM) | 64 µg/mL (≈ 85.3 µM) |
| CC[C@H]1OC(=O)[C@H](C)[C@@H](OC(=O)Nc2cccc(Cl)c2)[C@H](C)[C@@H](O[C@@H]2O[C@H](C)C[C@H](N(C)C)[C@H]2O)[C@](C)(O)C[C@@H](C)CN(C)[C@H](C)[C@H]2OC(=O)O[C@@]21C | 0.25 µg/mL (≈ 0.325 µM) | 64 µg/mL (≈ 83.1 µM) | 4 µg/mL (≈ 5.19 µM) | 8 µg/mL (≈ 10.4 µM) | 128 µg/mL (≈ 166 µM) | 32 µg/mL (≈ 41.5 µM) | 1 µg/mL (≈ 1.3 µM) | 128 µg/mL (≈ 166 µM) | 16 µg/mL (≈ 20.8 µM) | 0.5 µg/mL (≈ 0.649 µM) | 32 µg/mL (≈ 41.5 µM) |
| CC[C@H]1OC(=O)[C@H](C)[C@@H](OC(=O)NCc2ccccc2)[C@H](C)[C@@H](O[C@@H]2O[C@H](C)C[C@H](N(C)C)[C@H]2OC(C)=O)[C@](C)(O)C[C@@H](C)CN(C)[C@H](C)[C@H]2OC(=O)O[C@@]21C | 8 µg/mL (≈ 10.1 µM) | 64 µg/mL (≈ 80.8 µM) | 64 µg/mL (≈ 80.8 µM) | 64 µg/mL (≈ 80.8 µM) | 128 µg/mL (≈ 162 µM) | 128 µg/mL (≈ 162 µM) | 32 µg/mL (≈ 40.4 µM) | 128 µg/mL (≈ 162 µM) | 64 µg/mL (≈ 80.8 µM) | 64 µg/mL (≈ 80.8 µM) | 128 µg/mL (≈ 162 µM) |
| CC[C@H]1OC(=O)[C@H](C)[C@@H](OC(=O)Nc2cccc(F)c2)[C@H](C)[C@@H](O[C@@H]2O[C@H](C)C[C@H](N(C)C)[C@H]2O)[C@](C)(O)C[C@@H](C)CN(C)[C@H](C)[C@H]2OC(=O)O[C@@]21C | 2 µg/mL (≈ 2.65 µM) | 128 µg/mL (≈ 170 µM) | 32 µg/mL (≈ 42.4 µM) | 32 µg/mL (≈ 42.4 µM) | 128 µg/mL (≈ 170 µM) | 128 µg/mL (≈ 170 µM) | 16 µg/mL (≈ 21.2 µM) | 128 µg/mL (≈ 170 µM) | 128 µg/mL (≈ 170 µM) | 64 µg/mL (≈ 84.9 µM) | 64 µg/mL (≈ 84.9 µM) |
| CC[C@H]1OC(=O)[C@H](C)[C@@H](OC(=O)N(C)c2ccccc2)[C@H](C)[C@@H](O[C@@H]2O[C@H](C)C[C@H](N(C)C)[C@H]2O)[C@](C)(O)C[C@@H](C)CN(C)[C@H](C)[C@H]2OC(=O)O[C@@]21C | 0.125 µg/mL (≈ 0.167 µM) | 64 µg/mL (≈ 85.3 µM) | 4 µg/mL (≈ 5.33 µM) | 4 µg/mL (≈ 5.33 µM) | 64 µg/mL (≈ 85.3 µM) | 64 µg/mL (≈ 85.3 µM) | 2 µg/mL (≈ 2.67 µM) | 64 µg/mL (≈ 85.3 µM) | 4 µg/mL (≈ 5.33 µM) | 8 µg/mL (≈ 10.7 µM) | 64 µg/mL (≈ 85.3 µM) |
| CC[C@H]1OC(=O)[C@H](C)[C@@H](OC(=O)Nc2ccc(C(F)(F)F)cc2)[C@H](C)[C@@H](O[C@@H]2O[C@H](C)C[C@H](N(C)C)[C@H]2O)[C@](C)(O)C[C@@H](C)CN(C)[C@H](C)[C@H]2OC(=O)O[C@@]21C | 1 µg/mL (≈ 1.24 µM) | 128 µg/mL (≈ 159 µM) | 4 µg/mL (≈ 4.98 µM) | 16 µg/mL (≈ 19.9 µM) | 128 µg/mL (≈ 159 µM) | 64 µg/mL (≈ 79.6 µM) | 4 µg/mL (≈ 4.98 µM) | 128 µg/mL (≈ 159 µM) | 32 µg/mL (≈ 39.8 µM) | 0.25 µg/mL (≈ 0.311 µM) | 32 µg/mL (≈ 39.8 µM) |
| CC[C@H]1OC(=O)[C@H](C)[C@@H](OC(=O)Nc2cccc(OC)c2)[C@H](C)[C@@H](O[C@@H]2O[C@H](C)C[C@H](N(C)C)[C@H]2O)[C@](C)(O)C[C@@H](C)CN(C)[C@H](C)[C@H]2OC(=O)O[C@@]21C | 2 µg/mL (≈ 2.61 µM) | 64 µg/mL (≈ 83.6 µM) | 16 µg/mL (≈ 20.9 µM) | 16 µg/mL (≈ 20.9 µM) | 64 µg/mL (≈ 83.6 µM) | 64 µg/mL (≈ 83.6 µM) | 16 µg/mL (≈ 20.9 µM) | 64 µg/mL (≈ 83.6 µM) | 16 µg/mL (≈ 20.9 µM) | 32 µg/mL (≈ 41.8 µM) | 64 µg/mL (≈ 83.6 µM) |
| CC[C@H]1OC(=O)[C@H](C)[C@@H](OC(=O)Nc2ccccc2)[C@H](C)[C@@H](O[C@@H]2O[C@H](C)C[C@H](N(C)C)[C@H]2O)[C@](C)(O)C[C@@H](C)CN(C)[C@H](C)[C@@H](OC(=O)NCc2ccccc2)[C@]1(C)O | 2 µg/mL (≈ 2.37 µM) | 128 µg/mL (≈ 152 µM) | 2 µg/mL (≈ 2.37 µM) | 32 µg/mL (≈ 38 µM) | 64 µg/mL (≈ 75.9 µM) | 64 µg/mL (≈ 75.9 µM) | 16 µg/mL (≈ 19 µM) | 64 µg/mL (≈ 75.9 µM) | 8 µg/mL (≈ 9.49 µM) | 32 µg/mL (≈ 38 µM) | 128 µg/mL (≈ 152 µM) |
| CC[C@H]1OC(=O)[C@H](C)[C@@H](OC(=O)Nc2ccccc2Cl)[C@H](C)[C@@H](O[C@@H]2O[C@H](C)C[C@H](N(C)C)[C@H]2O)[C@](C)(O)C[C@@H](C)CN(C)[C@H](C)[C@H]2OC(=O)O[C@@]21C | 0.125 µg/mL (≈ 0.162 µM) | 64 µg/mL (≈ 83.1 µM) | 4 µg/mL (≈ 5.19 µM) | 8 µg/mL (≈ 10.4 µM) | 128 µg/mL (≈ 166 µM) | 128 µg/mL (≈ 166 µM) | 1 µg/mL (≈ 1.3 µM) | 128 µg/mL (≈ 166 µM) | 8 µg/mL (≈ 10.4 µM) | 64 µg/mL (≈ 83.1 µM) | 64 µg/mL (≈ 83.1 µM) |
| CCCCCNC(=O)O[C@H]1[C@H](C)[C@@H](O[C@@H]2O[C@H](C)C[C@H](N(C)C)[C@H]2OC(C)=O)[C@](C)(O)C[C@@H](C)CN(C)[C@H](C)[C@H]2OC(=O)O[C@]2(C)[C@@H](CC)OC(=O)[C@@H]1C | 4 µg/mL (≈ 5.18 µM) | 64 µg/mL (≈ 82.9 µM) | 128 µg/mL (≈ 166 µM) | 32 µg/mL (≈ 41.5 µM) | 128 µg/mL (≈ 166 µM) | 128 µg/mL (≈ 166 µM) | 32 µg/mL (≈ 41.5 µM) | 128 µg/mL (≈ 166 µM) | 32 µg/mL (≈ 41.5 µM) | 32 µg/mL (≈ 41.5 µM) | 64 µg/mL (≈ 82.9 µM) |
| CC[C@H]1OC(=O)[C@H](C)[C@@H](OC(=O)Nc2ccccc2F)[C@H](C)[C@@H](O[C@@H]2O[C@H](C)C[C@H](N(C)C)[C@H]2O)[C@](C)(O)C[C@@H](C)CN(C)[C@H](C)[C@H]2OC(=O)O[C@@]21C | 0.5 µg/mL (≈ 0.663 µM) | 64 µg/mL (≈ 84.9 µM) | 16 µg/mL (≈ 21.2 µM) | 8 µg/mL (≈ 10.6 µM) | 64 µg/mL (≈ 84.9 µM) | 64 µg/mL (≈ 84.9 µM) | 16 µg/mL (≈ 21.2 µM) | 64 µg/mL (≈ 84.9 µM) | 32 µg/mL (≈ 42.4 µM) | 4 µg/mL (≈ 5.31 µM) | 64 µg/mL (≈ 84.9 µM) |
